Source: ChEMBL document CHEMBL3797149, “1-Sulfonyl-6-Piperazinyl-7-Azaindoles as potent and pseudo-selective 5-HT6 receptor antagonists” (Bioorg Med Chem Lett, 2016)
≈ marks a conversion by molar mass, not a printed value.

Key:
D(2) dopamine receptor = D(2) dopamine receptor (Homo sapiens, UniProt P14416); assay: Displacement of [3H]NMSP from human dopamine D2S receptor expressed in CHO cell membrane incubated for 1 hr by scintillation counting method; assay type: cell membranes
How it was run: (§1)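 Competition binding: [3H]-LSD displacement for 5-HT6 and [3H]-NMSP displacement for D2. Eight compound concentrations, 5 × 10^-6 to 5 × 10^-13 M, each tested in triplicate. Affinity is reported as Ki.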

[1] = Passive permeability of compound after 4 hrs by sink-PAMPA assay; assay type: ADME; settings: read-out: permeability
Cytochrome P450 3A4 = Cytochrome P450 3A4 (Homo sapiens, UniProt P08684); assay: Inhibition of human recombinant CYP3A4 using 7-benzyloxy-trifluoromethylcoumarin as substrate incubated for 30 mins by fluorescence analysis in presence of NADPH; assay type: ADME
Cytochrome P450 2D6 = Cytochrome P450 2D6 (Homo sapiens, UniProt P10635); assay: Inhibition of human recombinant CYP2D6 using AMMC as substrate incubated for 45 mins by fluorescence analysis in presence of NADPH; assay type: ADME
[2] = Intrinsic clearance in human liver microsomes at 1 uM by UPLC-MS analysis in presence of NADPH and UDPGA; assay type: ADME; settings: read-out: CLH
[3] = Intrinsic clearance in mouse liver microsomes at 1 uM by UPLC-MS analysis in presence of NADPH and UDPGA; assay type: ADME; settings: read-out: CLH
[4] = Intrinsic clearance in rat liver microsomes at 1 uM by UPLC-MS analysis in presence of NADPH and UDPGA; assay type: ADME; settings: read-out: CLH
[5] = molecular target: Voltage-gated inwardly rectifying potassium channel KCNH2 (Homo sapiens, UniProt Q12809); assay: Inhibition of human ERG1 expressed in CHO cells by whole cell patch clamp electrophysiology method
[6] = Kinetic solubility in sorensen buffer at pH 7.4 incubated for 1 hr by UV-Visible spectrophotometry; assay type: physicochemical; settings: read-out: Kinetic_solubility
[7] = Cmax in CD1 mouse plasma at 3 mg/kg, po as single dose after 0.083 to 6 hrs by LC-MS/MS analysis; assay type: ADME, organism-based; parameters: dose 3 mg/kg, route oral
[8] = Tmax in CD1 mouse plasma at 3 mg/kg, po as single dose by LC-MS/MS analysis; assay type: ADME, organism-based
[9] = AUClast in CD1 mouse plasma at 3 mg/kg, po as single dose after 0.083 to 6 hrs by LC-MS/MS analysis; assay type: ADME, organism-based; parameters: dose 3 mg/kg, time upper 6 hr, time lower 0.083 hr, route oral
[10] = Cmax in CD1 mouse plasma at 10 mg/kg, po as single dose after 0.083 to 6 hrs by LC-MS/MS analysis; assay type: ADME, organism-based; parameters: dose 10 mg/kg, route oral
[11] = Tmax in CD1 mouse plasma at 10 mg/kg, po as single dose by LC-MS/MS analysis; assay type: ADME, organism-based
[12] = AUClast in CD1 mouse plasma at 10 mg/kg, po as single dose after 0.083 to 6 hrs by LC-MS/MS analysis; assay type: ADME, organism-based; parameters: time upper 6 hr, time lower 0.083 hr, dose 10 mg/kg, route oral
[13] = Cmax in CD1 mouse plasma at 3 mg/kg, sc after 0.083 to 6 hrs by LC-MS/MS analysis; assay type: ADME, organism-based; parameters: dose 3 mg/kg, route subcutaneous
[14] = Tmax in CD1 mouse plasma at 3 mg/kg, sc by LC-MS/MS analysis; assay type: ADME, organism-based
[15] = AUClast in CD1 mouse plasma at 3 mg/kg, sc after 0.083 to 6 hrs by LC-MS/MS analysis; assay type: ADME, organism-based; parameters: time lower 0.083 hr, dose 3 mg/kg, time upper 6 hr, route subcutaneous
[16] = Cmax in CD1 mouse plasma at 10 mg/kg, sc after 0.083 to 6 hrs by LC-MS/MS analysis; assay type: ADME, organism-based; parameters: dose 10 mg/kg, route subcutaneous
[17] = Tmax in CD1 mouse plasma at 10 mg/kg, sc by LC-MS/MS analysis; assay type: ADME, organism-based
[18] = AUClast in CD1 mouse plasma at 10 mg/kg, sc after 0.083 to 6 hrs by LC-MS/MS analysis; assay type: ADME, organism-based; parameters: time 0.083-6 hr, dose 10 mg/kg, route subcutaneous
Brain [19] = assay: Cmax in CD1 mouse brain at 3 mg/kg, po as single dose after 6 hrs by LC-MS/MS analysis; assay type: ADME, organism-based; parameters: dose 3 mg/kg, route oral; settings: in vivo, BLD = below limit of detection
Brain [20] = assay: Tmax in CD1 mouse brain at 3 mg/kg, po as single dose by LC-MS/MS analysis; assay type: ADME, organism-based; settings: in vivo, BLD = below limit of detection
[21] = Cmax in CD1 mouse brain at 10 mg/kg, po as single dose after 6 hrs by LC-MS/MS analysis; assay type: ADME, organism-based; parameters: dose 10 mg/kg, route oral
[22] = Tmax in CD1 mouse brain at 10 mg/kg, po as single dose by LC-MS/MS analysis; assay type: ADME, organism-based
[23] = AUClast in CD1 mouse brain at 10 mg/kg, po as single dose after 6 hrs by LC-MS/MS analysis; assay type: ADME, organism-based; parameters: time < 6 hr, dose 10 mg/kg, route oral
[24] = Cmax in CD1 mouse brain at 3 mg/kg, sc after 6 hrs by LC-MS/MS analysis; assay type: ADME, organism-based; parameters: dose 3 mg/kg, route subcutaneous
[25] = Tmax in CD1 mouse brain at 3 mg/kg, sc by LC-MS/MS analysis; assay type: ADME, organism-based
[26] = AUClast in CD1 mouse brain at 3 mg/kg, sc after 6 hrs by LC-MS/MS analysis; assay type: ADME, organism-based; parameters: time < 6 hr, dose 3 mg/kg, route subcutaneous
[27] = Cmax in CD1 mouse brain at 10 mg/kg, sc after 6 hrs by LC-MS/MS analysis; assay type: ADME, organism-based; parameters: dose 10 mg/kg, route subcutaneous
[28] = Tmax in CD1 mouse brain at 10 mg/kg, sc by LC-MS/MS analysis; assay type: ADME, organism-based
[29] = AUClast in CD1 mouse brain at 10 mg/kg, sc after 6 hrs by LC-MS/MS analysis; assay type: ADME, organism-based; parameters: dose 10 mg/kg, time < 6 hr, route subcutaneous
[30] = Cmax in CD1 mouse liver at 3 mg/kg, po as single dose after 6 hrs by LC-MS/MS analysis; assay type: ADME, organism-based; parameters: dose 3 mg/kg, route oral
[31] = Tmax in CD1 mouse liver at 3 mg/kg, po as single dose by LC-MS/MS analysis; assay type: ADME, organism-based
[32] = AUClast in CD1 mouse liver at 3 mg/kg, po as single dose after 6 hrs by LC-MS/MS analysis; assay type: ADME, organism-based; parameters: dose 3 mg/kg, time < 6 hr, route oral
[33] = Cmax in CD1 mouse liver at 10 mg/kg, po as single dose after 6 hrs by LC-MS/MS analysis; assay type: ADME, organism-based; parameters: dose 10 mg/kg, route oral
[34] = Tmax in CD1 mouse liver at 10 mg/kg, po as single dose by LC-MS/MS analysis; assay type: ADME, organism-based
[35] = AUClast in CD1 mouse liver at 10 mg/kg, po as single dose after 6 hrs by LC-MS/MS analysis; assay type: ADME, organism-based; parameters: dose 10 mg/kg, time < 6 hr, route oral
[36] = Cmax in CD1 mouse liver at 3 mg/kg, sc after 6 hrs by LC-MS/MS analysis; assay type: ADME, organism-based; parameters: dose 3 mg/kg, route subcutaneous
[37] = Tmax in CD1 mouse liver at 3 mg/kg, sc by LC-MS/MS analysis; assay type: ADME, organism-based
[38] = AUClast in CD1 mouse liver at 3 mg/kg, sc after 6 hrs by LC-MS/MS analysis; assay type: ADME, organism-based; parameters: time < 6 hr, dose 3 mg/kg, route subcutaneous
[39] = Cmax in CD1 mouse liver at 10 mg/kg, sc after 6 hrs by LC-MS/MS analysis; assay type: ADME, organism-based; parameters: dose 10 mg/kg, route subcutaneous
[40] = Tmax in CD1 mouse liver at 10 mg/kg, sc by LC-MS/MS analysis; assay type: ADME, organism-based
[41] = AUClast in CD1 mouse liver at 10 mg/kg, sc after 6 hrs by LC-MS/MS analysis; assay type: ADME, organism-based; parameters: dose 10 mg/kg, time < 6 hr, route subcutaneous
[42] = Ratio of drug level in brain to plasma in CD1 mouse at 3 mg/kg, po as single dose by LC-MS/MS analysis; assay type: ADME, organism-based; settings: BLD = below limit of detection
[43] = Ratio of drug level in brain to plasma in CD1 mouse at 10 mg/kg, po as single dose by LC-MS/MS analysis; assay type: ADME, organism-based; settings: read-out: BPR
[44] = Ratio of drug level in brain to plasma in CD1 mouse at 3 mg/kg, sc by LC-MS/MS analysis; assay type: ADME, organism-based; settings: read-out: BPR
[45] = Ratio of drug level in brain to plasma in CD1 mouse at 10 mg/kg, sc by LC-MS/MS analysis; assay type: ADME, organism-based; settings: read-out: BPR
[46] = Ratio of drug level in liver to plasma in CD1 mouse at 3 mg/kg, po as single dose by LC-MS/MS analysis; assay type: ADME, organism-based
[47] = Ratio of drug level in liver to plasma in CD1 mouse at 10 mg/kg, po as single dose by LC-MS/MS analysis; assay type: ADME, organism-based
[48] = Ratio of drug level in liver to plasma in CD1 mouse at 3 mg/kg, sc by LC-MS/MS analysis; assay type: ADME, organism-based
[49] = Ratio of drug level in liver to plasma in CD1 mouse at 10 mg/kg, sc by LC-MS/MS analysis; assay type: ADME, organism-based
[50] = molecular target: 5-hydroxytryptamine receptor 6 (Homo sapiens, UniProt P50406); assay: Displacement of [3H]LSD from human 5HT6 receptor in HEK293 cell membrane incubated for 1 hr by scintillation counting method; assay type: cell membranes; how it was run: as §1
5-hydroxytryptamine receptor 6, sequence (P50406 whole entry): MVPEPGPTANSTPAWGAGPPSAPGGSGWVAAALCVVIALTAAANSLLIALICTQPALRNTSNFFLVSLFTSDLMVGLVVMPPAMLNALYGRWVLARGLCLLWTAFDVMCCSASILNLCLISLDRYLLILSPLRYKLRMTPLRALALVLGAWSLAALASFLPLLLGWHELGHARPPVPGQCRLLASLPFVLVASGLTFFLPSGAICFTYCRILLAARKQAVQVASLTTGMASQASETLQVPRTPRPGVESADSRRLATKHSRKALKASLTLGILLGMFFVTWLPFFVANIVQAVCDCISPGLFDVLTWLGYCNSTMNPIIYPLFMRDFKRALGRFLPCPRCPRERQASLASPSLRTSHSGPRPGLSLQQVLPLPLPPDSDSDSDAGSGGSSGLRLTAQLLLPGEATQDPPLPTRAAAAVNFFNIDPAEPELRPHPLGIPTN

Cytochrome P450 2D6, sequence (P10635 whole entry): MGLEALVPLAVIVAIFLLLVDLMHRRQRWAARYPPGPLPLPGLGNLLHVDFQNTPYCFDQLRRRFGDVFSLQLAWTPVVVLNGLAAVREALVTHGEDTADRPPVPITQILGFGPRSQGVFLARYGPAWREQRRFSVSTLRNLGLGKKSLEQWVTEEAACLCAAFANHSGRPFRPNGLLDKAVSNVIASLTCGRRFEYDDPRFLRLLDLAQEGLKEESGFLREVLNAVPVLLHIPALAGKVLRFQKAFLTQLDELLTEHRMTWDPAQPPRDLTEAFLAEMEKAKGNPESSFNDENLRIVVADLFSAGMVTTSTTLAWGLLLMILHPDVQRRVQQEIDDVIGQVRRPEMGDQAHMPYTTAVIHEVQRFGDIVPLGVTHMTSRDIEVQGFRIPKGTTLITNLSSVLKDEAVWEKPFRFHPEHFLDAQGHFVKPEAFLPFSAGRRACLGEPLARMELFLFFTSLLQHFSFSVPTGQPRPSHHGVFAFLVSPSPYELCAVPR
Cytochrome P450 3A4, sequence (P08684 whole entry): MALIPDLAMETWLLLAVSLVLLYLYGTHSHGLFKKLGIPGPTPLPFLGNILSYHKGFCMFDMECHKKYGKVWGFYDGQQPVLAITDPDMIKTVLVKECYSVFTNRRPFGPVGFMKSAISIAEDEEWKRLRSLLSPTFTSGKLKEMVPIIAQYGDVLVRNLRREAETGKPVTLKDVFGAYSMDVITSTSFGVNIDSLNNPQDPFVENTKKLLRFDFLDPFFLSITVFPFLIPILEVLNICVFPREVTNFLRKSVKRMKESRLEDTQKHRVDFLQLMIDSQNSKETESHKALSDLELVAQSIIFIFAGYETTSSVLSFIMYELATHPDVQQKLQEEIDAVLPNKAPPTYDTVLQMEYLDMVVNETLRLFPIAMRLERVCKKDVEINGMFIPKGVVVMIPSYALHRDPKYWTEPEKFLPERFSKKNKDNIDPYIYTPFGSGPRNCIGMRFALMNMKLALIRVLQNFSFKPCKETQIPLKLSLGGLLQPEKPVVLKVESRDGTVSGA
Voltage-gated inwardly rectifying potassium channel KCNH2, sequence (Q12809 whole entry): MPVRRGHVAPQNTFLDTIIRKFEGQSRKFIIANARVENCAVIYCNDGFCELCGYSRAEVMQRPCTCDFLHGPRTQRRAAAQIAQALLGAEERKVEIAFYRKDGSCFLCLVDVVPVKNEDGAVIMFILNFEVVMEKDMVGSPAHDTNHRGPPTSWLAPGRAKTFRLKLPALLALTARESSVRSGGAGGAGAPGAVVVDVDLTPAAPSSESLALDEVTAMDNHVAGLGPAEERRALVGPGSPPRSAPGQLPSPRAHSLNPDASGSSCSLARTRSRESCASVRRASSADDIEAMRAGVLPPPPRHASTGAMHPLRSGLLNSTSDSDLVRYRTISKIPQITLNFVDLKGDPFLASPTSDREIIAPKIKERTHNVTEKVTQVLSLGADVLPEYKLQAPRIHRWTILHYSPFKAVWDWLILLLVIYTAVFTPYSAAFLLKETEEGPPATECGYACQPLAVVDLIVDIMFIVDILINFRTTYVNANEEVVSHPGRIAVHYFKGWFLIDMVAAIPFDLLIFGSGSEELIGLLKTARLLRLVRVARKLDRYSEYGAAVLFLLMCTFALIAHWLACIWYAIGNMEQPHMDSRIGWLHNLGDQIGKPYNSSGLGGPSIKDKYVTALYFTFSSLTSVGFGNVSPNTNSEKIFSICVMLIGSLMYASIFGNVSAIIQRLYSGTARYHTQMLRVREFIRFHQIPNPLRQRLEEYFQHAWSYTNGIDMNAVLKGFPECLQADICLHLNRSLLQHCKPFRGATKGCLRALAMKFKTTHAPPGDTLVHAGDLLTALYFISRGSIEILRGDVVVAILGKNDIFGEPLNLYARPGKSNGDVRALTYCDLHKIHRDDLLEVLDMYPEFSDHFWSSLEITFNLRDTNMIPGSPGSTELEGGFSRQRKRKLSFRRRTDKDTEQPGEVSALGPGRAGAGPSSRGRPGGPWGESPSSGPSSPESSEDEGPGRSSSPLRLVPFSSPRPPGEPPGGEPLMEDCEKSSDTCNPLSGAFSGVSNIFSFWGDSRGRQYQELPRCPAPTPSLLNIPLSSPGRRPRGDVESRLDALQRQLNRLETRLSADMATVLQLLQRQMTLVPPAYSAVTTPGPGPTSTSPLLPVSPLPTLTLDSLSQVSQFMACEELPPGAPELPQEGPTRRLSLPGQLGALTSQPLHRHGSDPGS
D(2) dopamine receptor, sequence (P14416 whole entry): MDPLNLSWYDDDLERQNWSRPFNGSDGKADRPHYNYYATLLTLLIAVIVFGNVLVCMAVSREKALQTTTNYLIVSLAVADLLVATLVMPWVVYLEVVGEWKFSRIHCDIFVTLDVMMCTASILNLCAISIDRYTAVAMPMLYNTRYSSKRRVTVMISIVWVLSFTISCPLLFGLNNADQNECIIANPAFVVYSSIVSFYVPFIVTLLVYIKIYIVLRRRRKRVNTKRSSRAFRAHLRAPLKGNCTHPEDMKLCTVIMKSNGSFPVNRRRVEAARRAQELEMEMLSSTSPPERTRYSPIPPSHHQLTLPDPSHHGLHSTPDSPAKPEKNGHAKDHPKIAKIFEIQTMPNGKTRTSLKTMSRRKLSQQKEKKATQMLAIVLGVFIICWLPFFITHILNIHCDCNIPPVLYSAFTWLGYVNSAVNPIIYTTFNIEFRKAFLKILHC

CC(C)CS(=O)(=O)n1ccc2c(-c3ccc(C(F)(F)F)cc3)cc(N3CCN(C)CC3)nc21
Ki (D(2) dopamine receptor): 367 nM
Papp at 4 h [1]: 53.7 ×10⁻⁶ cm/s
IC50 (Cytochrome P450 3A4): 1100 nM
IC50 (Cytochrome P450 2D6): 3300 nM
microsomal CLint at 1 µM [2]: 20 µL/min/mg
microsomal CLint at 1 µM [3]: 63 µL/min/mg
microsomal CLint at 1 µM [4]: 55 µL/min/mg
IC50 [5]: 2100 nM
solubility kinetic at 1 h [6]: 8 µg/mL (≈ 16.6 µM)
Cmax [7]: 3 ng/mL
Tmax [8]: 1 h
AUC(0-t) [9]: 13 ng·h/mL
Cmax [10]: 17 ng/mL
Tmax [11]: 6 h
AUC(0-t) [12]: 97 ng·h/mL
Cmax [13]: 18 ng/mL
Tmax [14]: 1 h
AUC(0-t) [15]: 90 ng·h/mL
Cmax [16]: 44 ng/mL
Tmax [17]: 1 h
AUC(0-t) [18]: 208 ng·h/mL
Cmax (Brain [19]): BLD
Tmax (Brain [20]): BLD
Cmax [21]: 26 ng/mL
Tmax [22]: 6 h
AUC(0-t) at 6 h [23]: 134 ng·h/mL
Cmax [24]: 16 ng/mL
Tmax [25]: 6 h
AUC(0-t) at 6 h [26]: 79 ng·h/mL
Cmax [27]: 36 ng/mL
Tmax [28]: 6 h
AUC(0-t) at 6 h [29]: 161 ng·h/mL
Cmax [30]: 110 ng/mL
Tmax [31]: 0.25 h
AUC(0-t) at 6 h [32]: 260 ng·h/mL
Cmax [33]: 740 ng/mL
Tmax [34]: 0.5 h
AUC(0-t) at 6 h [35]: 2970 ng·h/mL
Cmax [36]: 43 ng/mL
Tmax [37]: 1 h
AUC(0-t) at 6 h [38]: 241 ng·h/mL
Cmax [39]: 142 ng/mL
Tmax [40]: 1 h
AUC(0-t) at 6 h [41]: 687 ng·h/mL
BPR [42]: BLD
Kp [43]: 1.4
Kp [44]: 0.9
Kp [45]: 0.8
Kp [46]: 19.5
Kp [47]: 30.7
Kp [48]: 2.7
Kp [49]: 3.3
Ki [50]: 4 nM
